Reference: ChEMBL document CHEMBL1133676, “Synthesis and hypolipidemic and antiplatelet activities of alpha-asarone isomers in humans (in vitro), mice (in vivo), and rats (in vivo)” (2000)

Experiments:
Assay type in all cases: functional
Rattus norvegicus [1] = assay: Total cholesterol level in Wistar male rats administered at a dose of 80 mg/kg
How it was run: (§1)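 Agents in oil (5 mL/kg) were given once daily by gastric intubation. Doses were 80 mg/kg for test agents and 150 mg/kg for the positive control; chow-fed and vehicle-oil groups served as controls. After a 16 h fast and ether anesthesia, ocular-puncture blood was drawn. Serum lipids were measured by kit spectrophotometry; Student's t-test, n = 9–10.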

Rattus norvegicus [2] = assay: HDL (high density lipoproteins) cholesterol level in Wistar male rats at a dose of 80 mg/kg; how it was run: as §1
Rattus norvegicus [3] = assay: Triglyceride level in Wistar male rats administered at a dose of 80 mg/kg; how it was run: as §1
Rattus norvegicus [4] = assay: LDL (low density lipoproteins) cholesterol level in Wistar male rats at a dose of 80 mg/kg
How it was run: (§2)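 Compounds in oil (5 mL/kg) were given by gastric intubation once daily, at 80 mg/kg or 150 mg/kg for clofibrate. Rats were then fasted 16 h […], and serum lipids were measured spectrophotometrically with kits; Student's t-test.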

Homo sapiens [5] = organism: Homo sapiens; assay: In vitro inhibition of human platelet aggregation induced by 10 uM ADP after incubation at 200 uM
How it was run: (§3)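 Born turbidimetric assay in citrated platelet-rich plasma from healthy male volunteers, with platelet-poor plasma set as 100% transmission. Agents in 95% ethanol were preincubated with PRP for 2 min at 37 °C, stirred at 1000 rpm.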

Homo sapiens [6] = organism: Homo sapiens; assay: In vitro inhibition of human platelet aggregation induced by 10 uM ADP after incubation at 250 uM; how it was run: as §3
Homo sapiens [7] = organism: Homo sapiens; assay: In vitro inhibition of human platelet aggregation induced by 10 uM ADP after incubation at 150 uM; how it was run: as §3
Homo sapiens [8] = organism: Homo sapiens; assay: In vitro inhibition of human platelet aggregation induced by 10 uM ADP after incubation at 300 uM; how it was run: as §3
Homo sapiens [9] = organism: Homo sapiens; assay: In vitro inhibition of human platelet aggregation induced by 10 uM ADP after incubation at 100 uM; how it was run: as §3
Mus musculus [10] = assay: Effect on acute pulmonary thromboembolism in mice at 100 mg/kg expressed as no. of killed or paralyzed to no. of tested observed after 10 min
How it was run: (§4)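 Male Swiss mice (29.4 ± 2.6 g) were given a single ip dose 1 h before a rapid tail-vein injection of collagen (25 μg/mouse) plus epinephrine (27 μg/mouse) in 0.154 M NaCl. Vehicles were miglyol 812 for asarones, or DMSO with Sörensen phosphate buffer pH 7.0 for ketorolac, at 0.1 mL/10 g. Death or paralysis was scored within 10 min; controls received vehicle only; χ² test.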

Mus musculus [11] = assay: Effect on acute pulmonary thromboembolism in mice at 100 mg/kg
How it was run: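 Male Swiss mice (29.4 ± 2.6 g) received a single ip dose 1 h before a rapid tail-vein injection of collagen (25 μg/mouse) plus epinephrine (27 μg/mouse) in 0.154 M NaCl. Asarones were given in miglyol 812, and ketorolac in DMSO/Sörensen phosphate buffer pH 7.0, at 0.1 mL/10 g. Death or paralysis was scored within 10 min and reported as % protected versus vehicle controls; χ² test.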

Mus musculus [12] = assay: Effect on acute pulmonary thromboembolism in mice at 25 mg/kg expressed as no. of killed or paralyzed to no. of tested observed after 10 min
Mus musculus [13] = assay: Effect on acute pulmonary thromboembolism in mice at 25 mg/kg
Mus musculus [14] = assay: Effect on acute pulmonary thromboembolism in mice at 50 mg/kg; how it was run: as §4
Mus musculus [15] = assay: Effect on acute pulmonary thromboembolism in mice at 50 mg/kg expressed as no. of killed or paralyzed to no. of tested observed after 10 min; how it was run: as §4
Rattus norvegicus [16] = assay: Total cholesterol level in Wistar male rats at a dose of 80 mg/kg; how it was run: as §2
Rattus norvegicus [17] = assay: Triglyceride level in Wistar male rats at a dose of 80 mg/kg; how it was run: as §2
Rattus norvegicus [18] = assay: Total cholesterol level in Wistar male rats at a dose of 150 mg/kg; how it was run: as §1
Rattus norvegicus [19] = assay: LDL (low density lipoproteins) cholesterol level in Wistar male rats at 150 mg/kg; how it was run: as §2
Rattus norvegicus [20] = assay: HDL (high density lipoproteins) cholesterol level in Wistar male rats at 150 mg/kg; how it was run: as §1
Rattus norvegicus [21] = assay: Triglyceride level in Wistar male rats at a dose of 150 mg/kg; how it was run: as §1
Rattus norvegicus [22] = organism: Rattus norvegicus; assay: Cholesterol level in Wistar male rats; how it was run: as §1
Rattus norvegicus [23] = organism: Rattus norvegicus; assay: Triglyceride level in Wistar male rats; how it was run: as §1
Rattus norvegicus [24] = organism: Rattus norvegicus; assay: LDL (low density lipoproteins) cholesterol level in Wistar male rats; how it was run: as §2
Rattus norvegicus [25] = organism: Rattus norvegicus; assay: HDL (high density lipoproteins) cholesterol level in Wistar male rats; how it was run: as §1

Compound	Total cholesterol (Rattus norvegicus [1]) [mg/dL]	HDL cholesterol (Rattus norvegicus [2]) [mg/dL]	Triglyceride level (Rattus norvegicus [3]) [mg/dL]	LDL cholesterol (Rattus norvegicus [4]) [mg/dL]	No. of killed or paralyzed (Mus musculus [10])	Protected (Mus musculus [11]) [%]	further results
C/C=C/c1cc(OC)c(OC)c(OC)c1.CC(C)CCC[C@@H](C)[C@H]1CC[C@H]2[C@@H]3CC=C4C[C@@H](O)CC[C@]4(C)[C@H]3CC[C@]12C	93.4	45.3	136	19.8	–	–	–
C/C=C/c1cc(OC)cc(OC)c1OC.CC(C)CCC[C@@H](C)[C@H]1CC[C@H]2[C@@H]3CC=C4C[C@@H](O)CC[C@]4(C)[C@H]3CC[C@]12C	97.9	39.2	140	35.8	–	–	–
C/C=C/c1c(OC)cc(OC)cc1OC	–	–	–	–	30	25	Inhibition (Homo sapiens [5]): 31%; Inhibition (Homo sapiens [6]): 7.5%; Inhibition (Homo sapiens [7]): 19%; Inhibition (Homo sapiens [8]): 17.5%; Inhibition (Homo sapiens [9]): 15.9%
CC(=O)Oc1ccccc1C(=O)O [ASPIRIN]	–	–	–	–	–	–	Inhibition (Homo sapiens [5]): 48.5%; Inhibition (Homo sapiens [6]): 56.4%; Inhibition (Homo sapiens [7]): 37.1%; No. of killed or paralyzed (Mus musculus [12]): 28; Inhibition (Homo sapiens [9]): 31.2%; Protected (Mus musculus [13]): 45%
C/C=C/c1c(OC)ccc(OC)c1OC.CC(C)CCC[C@@H](C)[C@H]1CC[C@H]2[C@@H]3CC=C4C[C@@H](O)CC[C@]4(C)[C@H]3CC[C@]12C	115	30.2	162	48.2	–	–	–
C/C=C/c1cc(OC)c(OC)cc1OC [TRANS-ASARONE]	–	–	–	–	10	44	Inhibition (Homo sapiens [5]): 40.3%; Protected (Mus musculus [14]): 0%; No. of killed or paralyzed (Mus musculus [15]): 13; Inhibition (Homo sapiens [6]): 30.3%; Inhibition (Homo sapiens [7]): 14.7%; Inhibition (Homo sapiens [8]): 47%; Inhibition (Homo sapiens [9]): 4%
C/C=C/c1cc(OC)cc(OC)c1OC	–	–	–	–	12	52	Inhibition (Homo sapiens [5]): 35.4%; Inhibition (Homo sapiens [6]): 38.3%; Inhibition (Homo sapiens [7]): 25.4%; Inhibition (Homo sapiens [8]): 38.3%; Inhibition (Homo sapiens [9]): 13%
C/C=C/c1cc(OC)c(OC)c(OC)c1	–	–	–	–	17	19	–
C/C=C/c1cc(OC)c(OC)cc1OC.CC(C)CCC[C@@H](C)[C@H]1CC[C@H]2[C@@H]3CC=C4C[C@@H](O)CC[C@]4(C)[C@H]3CC[C@]12C [ALPHAASARONE AND CHOLESTEROL]	–	45.5	–	24.4	–	–	Total cholesterol (Rattus norvegicus [16]): 113.6 mg/kg; Triglyceride level (Rattus norvegicus [17]): 219.3
O=C(c1ccccc1)c1ccc2n1CCC2C(=O)O (configuration not stated) [KETOROLAC]	–	–	–	–	16	33	–
CC(C)CCC[C@@H](C)[C@H]1CC[C@H]2[C@@H]3CC=C4C[C@@H](O)CC[C@]4(C)[C@H]3CC[C@]12C.CCOC(=O)C(C)(C)Oc1ccc(Cl)cc1 [CLOFIBRATE + CHOLESTEROL]	–	–	–	–	–	–	Total cholesterol (Rattus norvegicus [18]): 85.8 mg/dL; LDL cholesterol (Rattus norvegicus [19]): 46.1 mg/dL; HDL cholesterol (Rattus norvegicus [20]): 22.1 mg/dL; Triglyceride level (Rattus norvegicus [21]): 91.6 mg/dL
CC(C)CCC[C@@H](C)[C@H]1CC[C@H]2[C@@H]3CC=C4C[C@@H](O)CC[C@]4(C)[C@H]3CC[C@]12C [CHOLESTEROL]	–	–	–	–	–	–	Total cholesterol (Rattus norvegicus [22]): 111 mg/dL; Triglyceride level (Rattus norvegicus [23]): 125 mg/dL; LDL cholesterol (Rattus norvegicus [24]): 43.2 mg/dL; HDL cholesterol (Rattus norvegicus [25]): 29 mg/dL
C/C=C/c1c(OC)cc(OC)cc1OC.CC(C)CCC[C@@H](C)[C@H]1CC[C@H]2[C@@H]3CC=C4C[C@@H](O)CC[C@]4(C)[C@H]3CC[C@]12C	98.1	37.9	116	36.9	–	–	–
C/C=C/c1ccc(OC)c(OC)c1OC	–	–	–	–	14	0	–
C/C=C/c1ccc(OC)c(OC)c1OC.CC(C)CCC[C@@H](C)[C@H]1CC[C@H]2[C@@H]3CC=C4C[C@@H](O)CC[C@]4(C)[C@H]3CC[C@]12C	96.6	42.8	125	30.1	–	–	–
